Assay outcomes deposited in PubChem by several laboratories.
tolC growth inh: growth inhibitors of E. coli tolC mutant, primary screen, strain BW25113 ΔtolC::kan, 384-well. OD615. growth inhibition, % at 10 µM (by protocol). 2.2% of 65,000 active. AID 573, 2007;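 active = growth inhibition at or above a cutoff equal to the mean over every tested compound plus 3 SD, cut at about 60% in these data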;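 note: growth measured after 20 h incubation at 37 °C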
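Test system: tolC-deleted E. coli BW25113 | Medium: LB with kanamycin 50 µg/mL | Compound dosing: Single concentration, 10 µM final per compound | Schedule: 37 °C, 20 h exposure | Measured by: OD at 615 nm | Evaluation: Percent growth inhibition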
M1 antag: antagonists of rat M1 muscarinic receptor. CHO-M1 cells, Fluo-4 calcium, ACh EC80 antagonist mode; active compounds read low. B-score at 10 µM. 3.4% of 64,000 active;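 active = calcium fluorescence response, raw or row-and-column corrected B-score, differing from the plate sample mean either way at a set confidence level, mostly lower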
Hsp90 inh: tumor Hsp90 inhibitors, primary screen, cell lysate, fluorescence polarization, NCI-N417 lysate | Heat shock protein HSP 90-alpha (Homo sapiens), P07900 | Cy3B-geldanamycin FP displacement | 0.35% of 64,000 active | inhibition, % at 30 µM;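 active = inhibition above 50%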;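 note: 0% = tracer plus lysate wells and 100% = tracer alone without lysate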
M1 ag: M1 muscarinic receptor agonists, primary screen, CHO-M1 cells, Fluo-4 calcium, agonist mode. Fluo-4 calcium fluorescence; active compounds read high. B-score at 10 µM. 3% of 64,000 active. AID 626, 2007;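 active = fluorescence rise, raw or as B-score row- and column-corrected plate score, outside the 99.7% band of its plate's samples, either direction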
BAP1 block: inhibitors of BAP1 deubiquitinase, primary screen, biochemical, Ub-AMC fluorescence, kinetic | Ubiquitin carboxyl-terminal hydrolase BAP1 (Homo sapiens), Q92560 | recombinant BAP1, Ub-AMC hydrolysis fluorescence kinetic; active compounds read low | calls only at 20 µM | 0.48% of 72,000 active;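 active = activity remaining at or below 50% of control, provided the compound also passes the data quality filters; inactive = the rest, including low values that fail the filters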;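 note: 100% = DMSO wells rate and 0% = substrate alone blank rate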
Target sequence (Q92560 whole entry, looked up): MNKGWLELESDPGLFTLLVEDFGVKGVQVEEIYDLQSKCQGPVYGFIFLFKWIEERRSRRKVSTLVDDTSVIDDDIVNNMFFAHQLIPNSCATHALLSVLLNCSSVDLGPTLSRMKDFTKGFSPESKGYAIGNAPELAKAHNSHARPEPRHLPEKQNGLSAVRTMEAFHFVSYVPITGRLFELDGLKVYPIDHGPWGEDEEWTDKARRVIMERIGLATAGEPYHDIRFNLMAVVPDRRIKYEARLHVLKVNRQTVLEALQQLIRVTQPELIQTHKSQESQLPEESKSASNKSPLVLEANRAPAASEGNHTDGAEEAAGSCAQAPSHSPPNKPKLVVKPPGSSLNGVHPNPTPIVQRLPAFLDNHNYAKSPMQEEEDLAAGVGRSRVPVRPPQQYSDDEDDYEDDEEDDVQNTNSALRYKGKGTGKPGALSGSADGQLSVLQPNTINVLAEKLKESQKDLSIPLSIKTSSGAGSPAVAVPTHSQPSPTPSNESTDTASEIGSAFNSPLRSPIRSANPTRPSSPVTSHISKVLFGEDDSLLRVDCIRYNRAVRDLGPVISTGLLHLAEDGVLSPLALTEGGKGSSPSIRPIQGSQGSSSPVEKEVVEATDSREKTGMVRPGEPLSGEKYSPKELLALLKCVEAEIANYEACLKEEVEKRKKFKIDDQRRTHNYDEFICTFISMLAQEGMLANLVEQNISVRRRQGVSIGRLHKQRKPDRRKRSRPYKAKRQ
Ecoli WT expand: growth inhibitors of wild-type E. coli, primary screen, strain BW25113, expanded library, OD600; OD600 absorbance; growth inhibition, % at 100 µM; 0.15% of 98,000 active;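 active = growth inhibition above about 50% at one test dose, limit read from the data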;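 note: growth measured after 20 h incubation at 37 °C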
M1 antag confirm: rat M1 muscarinic receptor antagonists, confirmation, CHO cells, Fluo-4 calcium, duplicate | ACh EC80 antagonism; active compounds read low | calcium response (max-min fluorescence) at 10 µM | AID 677, 2007 | 43% of 1,700 active | shares compounds with M1 antag;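 active = calcium response below the same-plate mean of wells given acetylcholine alone at its 80%-effect dose, minus 3 SD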;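 note: raw fluorescence intensity difference in arbitrary instrument units and not normalized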
mGluR4 antag: human mGluR4 response to M1 antagonist hits, M1 allosteric modulator project, cell-based, antagonist mode, secondary assay 1. shares compounds with M1 antag. CHO-mGluR4 calcium flux, Fluo-4 fluorescence, glutamate EC80; active compounds read low. fluorescence response (max-min) at 10 µM. 0.9% of 1,700 active;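 active = fluorescence response below the plate's average for near-maximal glutamate wells, less 3 SD of those wells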;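 note: raw unnormalized fluorescence span taken in the window right after glutamate addition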
Active calls of the source: *; i = inactive; · = no result shown; ! = not active in a repeat. A selection: hits, their analogues and other compounds. The true share with any hit is near 5.1%.

SMILES	tolC growth inh	M1 antag	Hsp90 inh	M1 ag	BAP1 block	Ecoli WT expand	M1 antag confirm	mGluR4 antag
Cc1cc(N2CCN(c3ccccc3)CC2)n2nnnc2n1	-16.0	-0.378	-0.8	-0.962	i	-7.0	·	·
CCN1CCCC1CNC(=O)c1cc2c(C)nc3ccccc3c2o1 (stereo not given)	-4.4	-0.656	-4.0	0.167	i	5.0	·	·
Cc1ccc(-c2csc3nnc(SCC(=O)Nc4nsc(-c5ccccc5)n4)n23)cc1	29.7	-0.778	-0.2	1.06	i	-9.0	·	·
CC(=O)C1=C(Nc2ccc(C)cc2)CC(C)(O)C(C(C)=O)C1c1ccco1 (stereo not given)	-0.6	-13.1*	-3.5	0.0793	i	-2.0	646	233
O=C(Nc1ccc(C23CC4CC(CC(Cl)(C4)C2)C3)cc1)c1ccc(F)cc1	·	·	·	·	i	·	·	·
CC1=CCC2C(=O)N(c3cccc(O)c3)C(=O)C2C1 (stereo not given)	·	·	·	·	i	·	·	·
COc1ccc(Cc2nc(-c3ccccc3)no2)cc1	23.4	-2.11*	-8.1	0.14	i	-4.0	611	263
c1ccc(-c2oc3ncnc(NCCCn4ccnc4)c3c2-c2ccccc2)cc1	97.5*	-3.88*	1.5	0.0365	i	2.0	435	145*
CC1(C)CC(=O)CC(=NCC(=O)O)C1	-12.7	-2.64*	1.1	0.542	i	5.0	665	268
COc1cccc(OC)c1C(=O)N1CCN(Cc2ccccc2C(F)(F)F)CC1	13.6	-2.97*	1.1	-0.0384	i	11.0	540	200
CCCc1nc2oc3c(NCCN(C)C)ncnc3c2c2c1CCCC2	·	-6.35*	-5.8	1.76	i	7.0	498	259
CCN(CC)C(=O)c1c(NC(=O)c2ccccc2Cl)sc2c1CCCCC2	·	·	·	·	i	·	·	·
C1CCC(CNc2c3c(nc4nnnn24)CCCC3)CC1	-14.9	-2.94*	·	-0.0657	·	3.0	651	243
CCCCNc1c2c3c(cccc3n(C)c1=O)C(=O)c1ccccc1-2	·	·	·	·	·	-26.0	·	·
O=C(NCCN1CCCCCC1)C1CCC(CNS(=O)(=O)c2cccc3cccnc23)CC1 (stereo not given)	9.2	-1.99*	-2.1	-0.185	i	-2.0	521	244
Cc1ccc2nc3ccc(N4CCCCCCC4)nn3c(=O)c2c1	·	·	·	·	·	-7.0	·	·
O=C1c2ccc([N+](=O)[O-])cc2C(=O)N1c1ccc([N+](=O)[O-])cc1	·	·	·	·	i	·	·	·
Cc1nc2ccccc2c2oc(C(=O)NCCN3CCCCC3C)cc12 (stereo not given)	-10.5	-3.39*	-2.0	-0.626	i	-3.0	354*	242
CCOC(=O)C1CCCN(c2ncnc3c2cnn3-c2ccc(OC)cc2)C1 (stereo not given)	42.1	0.0956	-0.3	1.24	i	-5.0	·	·
CN1CCN(c2nc(-c3ccccc3)cc(C(F)(F)F)n2)CC1	·	·	·	·	·	26.0	·	·
Cc1sc2nc(CN3CCCC3)nc(N3CCN(S(=O)(=O)c4cccs4)CC3)c2c1C	14.0	-3.89*	·	-0.208	·	2.0	410*	217
O=C(c1ccc(=O)oc1)N1CCN(C(c2ccccc2)c2ccccc2)CC1	5.6	-2.68*	-2.7	0.417	i	14.0	319*	236
FC(F)Oc1ccc(-c2csc(Cc3nnc4n3CCCCC4)n2)cc1	22.1	-0.797	-0.1	0.423	i	5.0	·	·
CC(C)[N+](C)(CCOC(=O)C1c2ccccc2Oc2ccccc21)C(C)C	0.6	-15.7*	-2.1	0.771	i	·	19.2*	233
CCOC(=O)C1=C(C)NC2=C(C(=O)CCC2)C1c1ccc(N(C)C)cc1 (stereo not given)	9.3	-4.32*	-1.6	0.771	i	2.0	350*	272
SMILES	tolC growth inh	M1 antag	Hsp90 inh	M1 ag	BAP1 block	Ecoli WT expand	M1 antag confirm	mGluR4 antag
CC(C)Cc1nnc(NC=O)s1	·	·	·	·	i	·	·	·
CS(=O)(=O)N(CC(=O)O)c1ccc2c(c1)OCO2	-2.0	-4.15*	0.2	-0.0348	i	3.0	655	254
CC(c1nnnn1C1CCCCC1)N(Cc1ccccc1)Cc1cccnc1 (stereo not given)	48.8	0.434	0.3	0.457	i	-22.0	·	·
COc1cccc(CNC(=O)C2CCCN(c3nc4ccccc4o3)C2)c1 (stereo not given)	-7.1	-1.92*	-1.9	-0.0933	i	-1.0	643	229
O=C(OCCCN1C(=O)c2ccccc2C1=O)C(Cc1ccccc1)N1C(=O)c2ccccc2C1=O (stereo not given)	·	·	·	·	i	·	·	·
CC(=O)Nc1c(NCc2ccccc2)c2ccccc2oc1=O	·	·	·	·	i	·	·	·
COc1cc(-n2c3nc4ccccc4nc3c3c(=O)n(Cc4ccco4)cnc32)cc(OC)c1OC	-5.2	0.38	-8.7	-0.525	i	·	·	·
O=C(NCC(c1cccnc1)N1CCN(c2ccc(F)cc2)CC1)OCc1ccccc1 (stereo not given)	11.0	-0.596	-1.5	1.6	i	7.0	·	·
CSc1cccc(NC(=O)CSc2nc3ccccc3o2)c1	36.2	-3.27*	0.4	-0.0116	i	-3.0	577	272
CCCOC(=O)C1=C(C)NC2=C(C(=O)CCC2)C1c1ccc(N(C)C)cc1 (stereo not given)	15.6	-8.23*	0.6	-1.48	i	0.0	248*	253
N=c1n(CCN2CCCCC2)c2ccccc2n1CC(O)c1cccc(Br)c1 (stereo not given)	35.4	-4.08*	-0.7	-0.29	i	18.0	447	198
c1ccc(-c2c(-c3ccccc3)n(Cc3ccco3)c3ncnc(NCCCn4ccnc4)c23)cc1	·	·	·	·	·	13.0	·	·
O=C(c1cnn2c1NC(c1ccc3c(c1)OCO3)CC2C(F)(F)F)N1CCN(Cc2ccccc2)CC1 (stereo not given)	·	·	·	·	i	·	·	·
COc1ccc(-c2cc(C(F)(F)F)nc(SCCC(=O)N3CCN4CCCC4C3)n2)cc1 (stereo not given)	6.4	-3.36*	-2.2	0.0663	i	2.0	310*	248
CC1=C(C(=O)Nc2ccccc2)C(c2ccccc2)n2ncnc2N1 (stereo not given)	·	·	·	·	i	·	·	·
O=C(CN1CCSCC1)N1CCc2[nH]c3ccc(Br)cc3c2C1	26.7	-11.2*	-5.4	-0.14	i	19.0	124*	230
O=C(O)CSc1cccc[n+]1[O-]	·	·	·	·	·	3.0	·	·
O=C(CSCc1nc2ccccc2[nH]1)N1CCN(c2ccc(F)cc2)CC1	26.0	0.741	-4.0	1.13	i	1.0	·	·
COc1ccc(C(=O)Nn2c(SCC(=O)NCc3ccccc3)nc3ccccc3c2=O)cc1	·	·	·	·	·	-4.0	·	·
